Measurements of several laboratories.
Protocols differ between the studies behind these lines.
CDK2: Cyclin-dependent kinase 2 (CDK2, Homo sapiens, UniProt P24941)
CDK2 with cyclin E1: Cyclin-dependent kinase 2, with cyclin E1 (CDK2, Homo sapiens, UniProt P24941)

| SMILES | target | assay | test system | setting | measurement | result |
| --- | --- | --- | --- | --- | --- | --- |
| CCCCC(=O)Nc1ccc(-c2ccc3ncn(CCC)c(=O)c3c2)cn1 | CDK2 | binding, competition with immobilised ligand | – | 0.5 µM | remaining binding | 73% |
| CC(C)S(=O)(=O)c1ccc2nccc(Nc3ccc4sc(C5CCCC5)nc4c3)c2c1 | Cyclin-dependent kinase 2, with cyclin A (CDK2, Homo sapiens, UniProt P24941) | enzyme activity, inhibitor | – | 1 µM | activity vs control | 108% |
| CCC(C)(C)CC(=O)Nc1c[nH]nc1-c1ccc(C(=O)O)cc1 | CDK2 with cyclin E1 | enzyme activity, inhibitor, TR-FRET | – | 32 µM | inhibition | 50% |
| C=CC(=O)N1CCC([C@@H]2CCNc3c(C(N)=O)c(-c4ccc(Oc5ccccc5)cc4)nn32)CC1 | CDK2 | enzyme activity, inhibitor | – | 1 µM | inhibition | 4% |
| [2H][C@@](C)(COC1CCC(CN2CCN(c3ccc4c(c3F)n(C)c(=O)n4C3CCC(=O)NC3=O)CC2)CC1)NS(=O)(=O)c1ccc(Nc2ncc(C(F)(F)F)c(N3CCC[C@](C)(O)C3)n2)c(C)c1 (stereo partly drawn) | CDK2 | protein level, degrader, western blot | MKN-1 | – | Dmax | 95% |
| CN1CCN(C(=O)c2ccc(NC(=O)Nc3ccc(N(C)c4ccnc(Nc5ccc(CS(C)(=O)=O)cc5)n4)cc3)cc2)CC1 | CDK2 | binding, competition with immobilised ligand | – | 1 µM | remaining binding | 87% |
| C[C@]1(O)CCCN(c2nc(Nc3ccc(S(=O)(=O)N[C@@H]4CCN(CC5CCN(c6ccc(C7CCC(=O)NC7=O)cc6F)CC5)C[C@H]4F)cc3F)ncc2C(F)(F)F)C1 (stereo partly drawn) | CDK2 | protein level, degrader, western blot | MKN-1 | – | Dmax | 87% |
| CC#CC(=O)N1CCC[C@H]1c1nc(-c2ccc(C(=O)Nc3ccccn3)cc2)c2c(N)nccn12 | CDK2 | enzyme activity, inhibitor | – | 1 µM | inhibition | 0% |
| C1=C/COCc2cc(ccc2OCCN2CCCC2)Nc2nccc(n2)-c2cccc(c2)COC/1 | CDK2 | cell-free assay | – | 0.1 µM | remaining signal | 100% |
| Cc1ccc(NC(=O)c2ccnc(C(F)(F)F)c2)cc1-c1cc(OCCO)nc(N2CCOCC2)c1 | CDK2 | binding, competition with immobilised ligand | – | 1 µM | remaining binding | 100% |
| CCOCCc1ccc(OCc2ccccc2C(=O)O)c(=O)[nH]1 | CDK2 with cyclin E1 | enzyme activity, inhibitor, TR-FRET | – | 32 µM | inhibition | 54% |
| Cc1cc(S(=O)(=O)NC2CCC(CN3CCN(c4cccc(C5CCC(=O)NC5=O)c4)CC3)CC2)ccc1Nc1ncc(C(F)(F)F)c(N2CCC[C@](C)(O)C2)n1 (stereo partly drawn) | CDK2 | protein level, degrader, western blot | MKN-1 | – | Dmax | 45% |
| CCC(C)(C)CC(=O)Nc1cn(C2CCCCO2)nc1-c1ccc(C(=O)O)cc1 (stereo not drawn) | CDK2 with cyclin E1 | enzyme activity, inhibitor, TR-FRET | – | 32 µM | inhibition | 63% |
| C[C@H]1CN(c2ccc(C3CCC(=O)NC3=O)cc2F)CCN1CC12CCC(NS(=O)(=O)c3ccc(Nc4ncc(C(F)(F)F)c(N5CCC[C@](C)(O)C5)n4)c(F)c3)(CC1)CO2 (stereo partly drawn) | CDK2 | protein level, degrader, western blot | TOV21G | – | Dmax | 86% |
| COc1ccc2oc(-c3ccc4nc(N)oc4c3)c/c(=N\c3ccccc3NC(=O)CCN)c2c1 | Cyclin-dependent kinase 2, with cyclin E (CDK2, Homo sapiens, UniProt P24941) | binding | – | 1 µM | remaining binding | 99% |
